The results in this text go back to ChEMBL document CHEMBL1142545, “1,3-Dialkyl-8-(hetero)aryl-9-OH-9-deazaxanthines as potent A2B adenosine receptor antagonists: design, synthesis, structure-affinity and structure-selectivity relationships” (Bioorg Med Chem, 2008).

Assay [1] deals with T1, Adenosine receptor A2b (Homo sapiens, UniProt P29275).
T1 sequence (P29275 whole entry): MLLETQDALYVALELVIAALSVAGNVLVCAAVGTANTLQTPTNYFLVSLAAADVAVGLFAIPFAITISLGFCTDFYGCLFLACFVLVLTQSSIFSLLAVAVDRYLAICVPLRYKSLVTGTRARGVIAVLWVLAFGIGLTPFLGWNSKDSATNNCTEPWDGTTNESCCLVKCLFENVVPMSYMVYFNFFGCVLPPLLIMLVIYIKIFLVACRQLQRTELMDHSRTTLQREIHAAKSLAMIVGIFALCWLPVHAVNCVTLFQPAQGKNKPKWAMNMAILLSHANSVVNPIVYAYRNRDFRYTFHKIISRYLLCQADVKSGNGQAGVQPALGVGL
The experiment in a line: Displacement of [3H]DPCPX from human cloned adenosine A2B receptor expressed in HEK293 cells. The format is cell-based. (In general: Loss of bound radioactivity is the signal in a displacement assay; it reports binding, not function.)

Assay [2] deals with Adenosine receptor A2a (Rattus norvegicus, UniProt P30543). Put plainly: Antagonist activity at adenosine A2A receptor in Sprague-Dawley rat aorta assessed as inhibition of phenylephrine-induced contraction. The format is functional, tissue-based. Particulars: read-out: pA2 (converted). The method in brief: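 Aorta from male Sprague-Dawley rats (200–250 g), cut into 4 mm rings in Krebs solution at 37 °C with carbogen, 2 g basal tension, stabilised 60 min. Rings were contracted with phenylephrine, then antagonist was incubated for 30 min before cumulative NECA relaxation curves. pA2 = log((EC50'/EC50) − 1) − log C, from NECA EC50 with and without antagonist.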
Sequence of Adenosine receptor A2a (Rattus norvegicus, UniProt P30543) (P30543 whole entry): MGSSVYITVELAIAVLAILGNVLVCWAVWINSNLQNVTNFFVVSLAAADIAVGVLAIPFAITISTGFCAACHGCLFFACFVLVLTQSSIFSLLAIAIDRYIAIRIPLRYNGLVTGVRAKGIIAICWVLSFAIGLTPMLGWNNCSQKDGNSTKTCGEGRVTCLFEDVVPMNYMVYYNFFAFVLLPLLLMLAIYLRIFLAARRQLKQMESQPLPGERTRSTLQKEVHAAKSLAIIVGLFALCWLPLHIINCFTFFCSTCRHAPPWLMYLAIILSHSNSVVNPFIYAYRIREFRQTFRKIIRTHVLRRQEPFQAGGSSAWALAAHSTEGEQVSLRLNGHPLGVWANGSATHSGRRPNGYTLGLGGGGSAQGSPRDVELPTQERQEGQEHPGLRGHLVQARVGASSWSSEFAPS

For assay [3], the system named is HeLa. The experiment in a line: Selectivity index, ratio of Ki for human cloned adenosine A2A receptor expressed in human HeLa cells to Ki for human cloned adenosine A2B receptor expressed in HEK293 cells. The format is cell-based. The method in brief:
(§1)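 SI is the ratio of Ki values. […] A1 in CHO cells: [3H]DPCPX 2 nM. A2A in HeLa cells: [3H]ZM241385 3 nM. A2B in HEK-293 cells: [3H]DPCPX 25 nM. A3 in HeLa cells: [3H]NECA 30 nM. Filtration and scintillation counting.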

In the next assay the target is T2, Adenosine receptor A1 (Homo sapiens, UniProt P30542).
T2 sequence (P30542 whole entry): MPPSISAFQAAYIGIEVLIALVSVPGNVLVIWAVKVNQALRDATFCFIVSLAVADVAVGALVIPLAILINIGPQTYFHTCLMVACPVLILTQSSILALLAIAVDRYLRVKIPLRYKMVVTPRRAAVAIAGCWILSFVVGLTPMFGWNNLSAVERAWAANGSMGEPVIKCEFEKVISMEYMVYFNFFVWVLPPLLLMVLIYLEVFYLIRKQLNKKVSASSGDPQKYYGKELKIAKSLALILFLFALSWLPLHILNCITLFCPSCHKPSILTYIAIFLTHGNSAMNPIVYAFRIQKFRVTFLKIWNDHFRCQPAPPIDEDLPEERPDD
The experiment in a line: Displacement of [3H]DPCPX from human cloned adenosine A1 receptor expressed in CHO cells. The format is cell-based.

A further assay concerns HEK293. The experiment in a line: Selectivity index, ratio of Ki for human cloned adenosine A1 receptor expressed in CHO cells to Ki for human cloned adenosine A2B receptor expressed in HEK293 cells. The format is cell-based. The method in brief:
as §1

The test system of assay [4] is HeLa. The experiment in a line: Selectivity index, ratio of Ki for human cloned adenosine A3 receptor expressed in human HeLa cells to Ki for human cloned adenosine A2B receptor expressed in HEK293 cells. The format is cell-based. The method in brief: as §1
Assay [5] addresses T3, Adenosine receptor A2b (Rattus norvegicus, UniProt P29276).
T3 sequence (P29276 whole entry): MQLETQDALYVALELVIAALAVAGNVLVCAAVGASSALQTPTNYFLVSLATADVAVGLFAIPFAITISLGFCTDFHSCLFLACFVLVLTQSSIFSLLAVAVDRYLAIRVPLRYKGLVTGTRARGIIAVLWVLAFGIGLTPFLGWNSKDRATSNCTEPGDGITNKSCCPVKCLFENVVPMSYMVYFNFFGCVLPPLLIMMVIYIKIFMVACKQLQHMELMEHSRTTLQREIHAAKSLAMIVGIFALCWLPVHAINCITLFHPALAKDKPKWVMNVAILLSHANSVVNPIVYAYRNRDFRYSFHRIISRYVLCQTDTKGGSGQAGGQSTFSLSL
The experiment in a line: Antagonist activity at adenosine A2B receptor in Wistar-Kyoto rat distal colon. The conditions noted are these: read-out: pA2 (converted).

For a further assay, the target named is Adenosine receptor A3 (Homo sapiens, UniProt P0DMS8). The experiment in a line: Displacement of [3H]NECA from human cloned adenosine A3 receptor expressed in human HeLa cells. The format is cell-based.
Sequence of Adenosine receptor A3 (P0DMS8 whole entry): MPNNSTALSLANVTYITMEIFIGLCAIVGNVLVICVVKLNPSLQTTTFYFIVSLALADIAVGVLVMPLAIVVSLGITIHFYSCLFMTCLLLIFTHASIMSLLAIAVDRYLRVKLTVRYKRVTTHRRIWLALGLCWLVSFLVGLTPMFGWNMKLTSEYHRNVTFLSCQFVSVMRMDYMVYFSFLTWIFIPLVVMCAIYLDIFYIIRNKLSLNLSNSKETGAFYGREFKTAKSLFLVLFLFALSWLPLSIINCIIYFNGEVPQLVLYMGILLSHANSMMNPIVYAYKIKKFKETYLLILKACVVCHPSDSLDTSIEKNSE
Assay [6] deals with Adenosine receptor A2a (Homo sapiens, UniProt P29274). Put plainly: Displacement of [3H]ZM241385 from human cloned adenosine A2A receptor expressed in human HeLa cells. The format is cell-based.
Sequence of Adenosine receptor A2a (Homo sapiens, UniProt P29274) (P29274 whole entry): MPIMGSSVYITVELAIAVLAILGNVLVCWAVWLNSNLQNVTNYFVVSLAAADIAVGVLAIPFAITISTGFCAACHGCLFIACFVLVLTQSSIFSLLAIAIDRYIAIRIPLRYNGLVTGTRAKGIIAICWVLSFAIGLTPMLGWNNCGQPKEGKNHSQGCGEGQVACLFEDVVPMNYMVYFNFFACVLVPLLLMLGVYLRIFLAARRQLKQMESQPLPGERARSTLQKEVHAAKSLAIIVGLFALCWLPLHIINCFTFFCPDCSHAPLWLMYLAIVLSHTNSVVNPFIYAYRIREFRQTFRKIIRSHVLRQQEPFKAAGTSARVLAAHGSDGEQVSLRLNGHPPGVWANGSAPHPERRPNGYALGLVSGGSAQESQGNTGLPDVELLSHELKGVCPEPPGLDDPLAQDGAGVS

In general, Ki refers to a dissociation constant, usually derived from enzyme kinetics or from competition with a known ligand. `CCCn1c(=O)c2[nH]c(-c3ccc(OCC(=O)Nc4ccc(Br)cc4)cc3)c(O)c2n(CCC)c1=O`: the inhibition constant (Ki) on Adenosine receptor A2b [1] turned out to be 1 nM; at Adenosine receptor A1, 79 nM; at Adenosine receptor A3, 1290 nM; at Adenosine receptor A2a [6] it was 100 nM. Moreover, the Kb is 224 nM on Adenosine receptor A2a [2] and 0.468 nM on Adenosine receptor A2b [5]. The Ratio Ki was determined as 100 in the assay with HeLa [3], 79 in the assay with HEK293 and 1290 in the assay with HeLa [4].
